Legend:
[1] = Half life in Sprague-Dawley rat liver microsomes at 1 uM preincubated for 10 mins followed by NADPH addition measured up to 60 mins by LC/MS/MS analysis; assay type: ADME, Microsome
How it was run: (§1)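 Test compound at 1 µM with 0.5 mg/mL liver microsomal protein (CD-1 mouse, SD rat or human) in 100 mM potassium phosphate, pH 7.4. Preincubated 10 min at 37°C, then started with NADPH (1 mM generating system). Sampled at 0–60 min and stopped with cold acetonitrile containing internal standards. Compound loss gave T1/2. A no-NADPH control ran 60 min.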

[2] = Half life in human liver microsomes at 1 uM preincubated for 10 mins followed by NADPH addition measured up to 60 mins by LC/MS/MS analysis; assay type: ADME, Microsome; how it was run: as §1
[3] = Cytotoxicity against MDCK cells assessed as reduction in cell viability after 5 days by CCK-8 assay; assay type: cell-based, Canis lupus familiaris; details: dog
How it was run: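 MDCK cells seeded at 2×10^3 per well and grown overnight at 37°C, 5% CO2. Diluted compound (0.5% DMSO final) added without virus, then 5 days at 37°C. Viability read by CCK-8. CC50 is the concentration cutting viability to 50% of control, from a dose-response fit.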

[4] = Half life in CD-1 mouse liver microsomes at 1 uM preincubated for 10 mins followed by NADPH addition measured up to 60 mins by LC/MS/MS analysis; assay type: ADME, Microsome; how it was run: as §1
[5] = Half life in CD-1 mouse at 0.5 mg/kg, iv; assay type: ADME, organism-based; details: in vivo
How it was run: (§2)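 Male CD-1 mice, n=3 per dose, values are cohort means. Cassette PK: 0.5 mg/kg iv and 1 mg/kg po, both in 20% Solutol in water. Reported parameters are clearance, T1/2, Vd, AUC, Cmax, Tmax and %F.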

[6] = Volume of distribution in CD-1 mouse at 0.5 mg/kg, iv; assay type: ADME, organism-based; details: in vivo; how it was run: as §2
[7] = Tmax in CD-1 mouse at 1 mg/kg, po; assay type: ADME, organism-based; details: in vivo; how it was run: as §2
[8] = Cmax in CD-1 mouse at 1 mg/kg, po; assay type: ADME, organism-based; design: dose 1 mg/kg, route oral; details: in vivo; how it was run: as §2
[9] = AUC in CD-1 mouse at 0.5 mg/kg, iv; assay type: ADME, organism-based; details: in vivo; how it was run: as §2
[10] = Oral bioavailability in CD-1 mouse at 1 mg/kg; assay type: ADME, organism-based; details: in vivo; how it was run: as §2
[11] = AUC in CD-1 mouse at 1 mg/kg, po; assay type: ADME, organism-based; details: in vivo; how it was run: as §2
[12] = Clearance in CD-1 mouse at 0.5 mg/kg, iv; assay type: ADME, organism-based; details: in vivo; how it was run: as §2
[13] = Oral bioavailability in CD-1 mouse at 10 mg/kg; assay type: ADME, organism-based; details: in vivo
How it was run: (§3)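 Male CD-1 mice, n=3 per dose, values are cohort means. Dosed 1 mg/kg iv and 10 mg/kg po, each in 20% Solutol in water. Reported parameters are Cl, T1/2, Vd, AUC, Cmax, Tmax and %F.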

[14] = Tmax in CD-1 mouse at 10 mg/kg, po; assay type: ADME, organism-based; details: in vivo; how it was run: as §3
[15] = AUC in CD-1 mouse at 10 mg/kg, po; assay type: ADME, organism-based; details: in vivo; how it was run: as §3
[16] = Volume of distribution in CD-1 mouse at 1 mg/kg, iv; assay type: ADME, organism-based; details: in vivo; how it was run: as §3
[17] = Cmax in CD-1 mouse at 10 mg/kg, po; assay type: ADME, organism-based; design: dose 10 mg/kg, route oral; details: in vivo; how it was run: as §3
[18] = Clearance in CD-1 mouse at 1 mg/kg, iv; assay type: ADME, organism-based; details: in vivo; how it was run: as §3
[19] = Half life in CD-1 mouse at 1 mg/kg, iv; assay type: ADME, organism-based; details: in vivo; how it was run: as §3
[20] = AUC in CD-1 mouse at 1 mg/kg, iv; assay type: ADME, organism-based; details: in vivo; how it was run: as §3

Structure (SMILES): O=C(O)[C@H]1C2CCC(CC2)[C@@H]1Nc1nc(-c2n[nH]c3ncc(F)cc23)nc2ccsc12
- half-life at 1 µM [1]: 1.22 h
- half-life at 1 µM [2]: 1.28 h
- CC50 at 120 h [3]: 0.2 µM
- half-life at 1 µM [4]: 0.683 h

Structure (SMILES): O=C(O)[C@H]1C2CCC(CC2)[C@@H]1Nc1nc(-c2c[nH]c3ncc(F)cc23)nc2scnc12
- CC50 at 120 h [3]: 1.5 µM

Structure (SMILES): N#Cc1csc2c(N[C@H]3C4CCC(CC4)[C@@H]3C(=O)O)nc(-c3c[nH]c4ncc(F)cc34)nc12
- CC50 at 120 h [3]: 0.7 µM

Structure (SMILES): O=C(O)[C@H]1C2CCC(CC2)[C@@H]1Nc1nc(-n2ccc3ncc(F)cc32)ncc1F
- CC50 at 120 h [3]: 1.1 µM

Structure (SMILES): Cn1cc(F)c2c(N[C@H]3C4CCC(CC4)[C@@H]3C(=O)O)nc(-c3c[nH]c4ncc(F)cc34)nc21
- CC50 at 120 h [3]: 0.6 µM

Structure (SMILES): O=C(O)[C@H]1C2CCC(CC2)[C@@H]1Nc1nc(-c2c[nH]c3ncc(F)cc23)nc2cccc(F)c12
- CC50 at 120 h [3]: 1.8 µM

Structure (SMILES): O=C(O)[C@H]1C2CCC(CC2)[C@@H]1Nc1nc(-c2c[nH]c3ncc(F)cc23)nc2ccsc12
- half-life [5]: 2 h
- Vd [6]: 2.4 L/kg
- Tmax [7]: 0.4 h
- Cmax [8]: 172 nM
- half-life at 1 µM [1]: 0.87 h
- half-life at 1 µM [2]: 0.828 h
- CC50 at 120 h [3]: 1.5 µM
- AUC [9]: 1.01 µM·h
- bioavailability [10]: 37%
- half-life at 1 µM [4]: 0.808 h
- AUC [11]: 0.69 µM·h
- clearance [12]: 18.9 mL/min/kg

Structure (SMILES): O=C(O)[C@H]1C2CCC(CC2)[C@@H]1Nc1nc(-c2c[nH]c3ncc(F)cc23)nc2ccoc12
- CC50 at 120 h [3]: 6.2 µM

Structure (SMILES): O=C(O)[C@H]1C2CCC(CC2)[C@@H]1Nc1nc(-c2c[nH]c3ncc(F)cc23)nc2c1CSC2
- CC50 at 120 h [3]: 4.4 µM

Structure (SMILES): O=C(O)[C@H]1C2CCC(CC2)[C@@H]1Nc1nc(-c2c[nH]c3ncc(F)cc23)nc2c1CCC2
- CC50 at 120 h [3]: 10 µM

Structure (SMILES): O=C(O)[C@H]1C2CCC(CC2)[C@@H]1Nc1nc(-c2c[nH]c3ncc(F)cc23)nc2c1CCS2
- CC50 at 120 h [3]: 5.6 µM

Structure (SMILES): O=C(O)[C@H]1C2CCC(CC2)[C@@H]1Nc1nc(-c2n[nH]c3ncc(F)cc23)nc2c1SCC2
- bioavailability [13]: 57%
- Tmax [14]: 0.67 h
- AUC [15]: 152 µM·h
- Vd [16]: 0.2 L/kg
- Cmax [17]: 32600 nM
- half-life at 1 µM [1]: > 2.42 h
- clearance [18]: 1.3 mL/min/kg
- half-life at 1 µM [2]: > 2.42 h
- CC50 at 120 h [3]: 4.9 µM
- half-life [19]: 3 h
- half-life at 1 µM [4]: 1.71 h
- AUC [20]: 28.7 µM·h

Structure (SMILES): O=C(O)[C@H]1C2CCC(CC2)[C@@H]1Nc1nc(-c2c[nH]c3ccc(F)cc23)ncc1F
- CC50 at 120 h [3]: 10 µM

Structure (SMILES): O=C(O)[C@H]1C2CCC(CC2)[C@@H]1Nc1nc(-c2c[nH]c3ncc(F)cc23)nc2cccnc12
- CC50 at 120 h [3]: 7 µM

Structure (SMILES): O=C(O)[C@H]1C2CCC(CC2)[C@@H]1Nc1nc(-c2c[nH]c3ncc(F)cc23)nc2c1CS(=O)(=O)C2
- CC50 at 120 h [3]: > 50 µM

Structure (SMILES): Cc1cnc2c(N[C@H]3C4CCC(CC4)[C@@H]3C(=O)O)nc(-c3c[nH]c4ncc(F)cc34)nc2c1
- CC50 at 120 h [3]: 4.9 µM

Structure (SMILES): O=C(O)[C@H]1C2CCC(CC2)[C@@H]1Nc1nc(-c2c[nH]c3ncc(F)cc23)nc2cc(F)cnc12
- CC50 at 120 h [3]: 1.4 µM

Structure (SMILES): O=C(O)[C@H]1C2CCC(CC2)[C@@H]1Nc1nc(-c2c[nH]c3ncc(F)cc23)nc2c1CCCC2
- CC50 at 120 h [3]: > 50 µM

Structure (SMILES): O=C(O)[C@H]1C2CCC(CC2)[C@@H]1Nc1nc(-c2c[nH]c3ncc(F)cc23)nc2[nH]ccc12
- CC50 at 120 h [3]: 15 µM

Structure (SMILES): Cc1cccc2nc(-c3c[nH]c4ncc(F)cc34)nc(N[C@H]3C4CCC(CC4)[C@@H]3C(=O)O)c12
- CC50 at 120 h [3]: 4.7 µM

Structure (SMILES): O=C(O)[C@H]1C2CCC(CC2)[C@@H]1Nc1nc(-c2c[nH]c3ncc(F)cc23)nc2c1S(=O)(=O)CC2
- CC50 at 120 h [3]: > 50 µM

Structure (SMILES): O=C(O)[C@H]1C2CCC(CC2)[C@@H]1N1CCOc2cnc(-c3c[nH]c4ncc(F)cc34)nc21
- CC50 at 120 h [3]: > 50 µM

Structure (SMILES): O=C(O)[C@H]1C2CCC(CC2)[C@@H]1Nc1nc(-c2c[nH]c3ncc(F)cc23)nc2cscc12
- half-life [5]: 1.3 h
- Vd [6]: 5.7 L/kg
- Tmax [7]: 0.33 h
- Cmax [8]: 29.2 nM
- CC50 at 120 h [3]: > 50 µM
- AUC [9]: 0.252 µM·h
- bioavailability [10]: 10%
- AUC [11]: 0.0488 µM·h
- clearance [12]: 73.7 mL/min/kg

Structure (SMILES): Cc1cccc2nc(N[C@H]3C4CCC(CC4)[C@@H]3C(=O)O)nc(-c3c[nH]c4ncc(F)cc34)c12
- CC50 at 120 h [3]: 2.1 µM

Structure (SMILES): O=C(O)[C@H]1C2CCC(CC2)[C@@H]1n1ccc2cnc(-c3c[nH]c4ncc(F)cc34)nc21
- CC50 at 120 h [3]: 4 µM

Structure (SMILES): O=C(O)[C@H]1C2CCC(CC2)[C@@H]1Nc1nc(-c2c[nH]c3ncc(F)cc23)nc2cc(C(F)F)sc12
- CC50 at 120 h [3]: 3.3 µM

Structure (SMILES): O=C(O)[C@H]1C2CCC(CC2)[C@@H]1Nc1nc(-c2c[nH]c3ncc(F)cc23)nc2nccnc12
- CC50 at 120 h [3]: 46 µM

Structure (SMILES): O=C(O)[C@H]1C2CCC(CC2)[C@@H]1Nc1nc(-c2c[nH]c3ncc(F)cc23)nc2sccc12
- Tmax [7]: 0.83 h
- Cmax [8]: 509 nM
- half-life at 1 µM [1]: 1.52 h
- half-life at 1 µM [2]: 1.74 h
- CC50 at 120 h [3]: 0.6 µM
- half-life at 1 µM [4]: 1.02 h
- AUC [11]: 1.35 µM·h

Structure (SMILES): O=C(O)[C@H]1C2CCC(CC2)[C@@H]1Nc1nc(-c2c[nH]c3ncc(F)cc23)nc2c1SCC2
- bioavailability [13]: 71%
- Tmax [14]: 0.25 h
- AUC [15]: 19.5 µM·h
- Vd [16]: 2.3 L/kg
- Cmax [17]: 15000 nM
- half-life at 1 µM [1]: 1.92 h
- clearance [18]: 13.8 mL/min/kg
- half-life at 1 µM [2]: 1.66 h
- CC50 at 120 h [3]: 4.5 µM
- half-life [19]: 2.3 h
- half-life at 1 µM [4]: 0.855 h
- AUC [20]: 2.79 µM·h

Structure (SMILES): N#Cc1cn([C@H]2C3CCC(CC3)[C@@H]2C(=O)O)c2nc(-c3c[nH]c4ncc(F)cc34)ncc12
- CC50 at 120 h [3]: 5.4 µM

Structure (SMILES): O=C(O)[C@H]1C2CCC(CC2)[C@@H]1n1cnc2cnc(-c3c[nH]c4ncc(F)cc34)nc21
- CC50 at 120 h [3]: 21.7 µM

Structure (SMILES): O=C(O)[C@H]1C2CCC(CC2)[C@@H]1Nc1nc(-c2n[nH]c3ncc(F)cc23)nc2sccc12
- half-life at 1 µM [1]: 1.08 h
- half-life at 1 µM [2]: 1.18 h
- CC50 at 120 h [3]: 2.7 µM
- half-life at 1 µM [4]: 0.55 h

Structure (SMILES): O=C(O)[C@H]1C2CCC(CC2)[C@@H]1Nc1nc(-c2c[nH]c3ncc(F)cc23)ncc1F [PIMODIVIR]
- bioavailability [13]: 100%
- Tmax [14]: 2.5 h
- AUC [15]: 13.4 µM·h
- Vd [16]: 7.1 L/kg
- Cmax [17]: 2050 nM
- half-life at 1 µM [1]: > 2.42 h
- clearance [18]: 30.9 mL/min/kg
- half-life at 1 µM [2]: > 2.42 h
- CC50 at 120 h [3]: 12 µM
- half-life [19]: 1.9 h
- half-life at 1 µM [4]: > 2.42 h
- AUC [20]: 1.36 µM·h

Source: ChEMBL document CHEMBL4325902, “Design, synthesis and biological evaluation of novel, orally bioavailable pyrimidine-fused heterocycles as influenza PB2 inhibitors” (Eur J Med Chem, 2019)
